From ChEMBL document CHEMBL4406845, “Synthesis of benzotriazoles derivatives and their dual potential as α-amylase and α-glucosidase inhibitors in vitro: Structure-activity relationship, molecular docking, and kinetic studies” (Eur J Med Chem, 2019)

How the values were obtained:
Alpha amylase = biological target: T1, Alpha amylase (Homo sapiens, UniProt P0DUB6); assay: Inhibition of alpha-amylase (unknown origin) using starch as substrate preincubated for 10 mins followed by substrate addition and measured after 10 mins by dinitrosalicylic acid reagent based assay
T1 sequence (P0DUB6 whole entry): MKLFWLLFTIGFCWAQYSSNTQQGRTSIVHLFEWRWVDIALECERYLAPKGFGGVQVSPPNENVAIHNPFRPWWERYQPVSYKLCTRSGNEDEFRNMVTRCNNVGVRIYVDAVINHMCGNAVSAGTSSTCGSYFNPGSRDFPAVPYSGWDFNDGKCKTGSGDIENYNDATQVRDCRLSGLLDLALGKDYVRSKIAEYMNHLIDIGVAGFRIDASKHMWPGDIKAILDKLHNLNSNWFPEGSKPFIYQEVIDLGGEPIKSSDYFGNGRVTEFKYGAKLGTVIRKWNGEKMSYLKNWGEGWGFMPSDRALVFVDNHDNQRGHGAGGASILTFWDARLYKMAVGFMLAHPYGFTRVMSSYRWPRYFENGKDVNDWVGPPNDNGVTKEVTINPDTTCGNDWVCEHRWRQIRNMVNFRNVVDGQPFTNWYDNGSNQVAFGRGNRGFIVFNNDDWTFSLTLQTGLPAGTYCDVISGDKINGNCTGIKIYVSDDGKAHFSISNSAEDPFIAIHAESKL

Alpha glucosidase = Alpha glucosidase (Homo sapiens, UniProt O43451+P10253+P14410+Q2M2H8); assay: Inhibition of alpha-glucosidase (unknown origin); assay type: protein assay
[1] = system: CCCCOc1ccc(C(=O)n2nnc3ccccc32)cc1; assay: (§1) Non-competitive inhibition of alpha-glucosidase (unknown origin) assessed as substrate Vmax using p-nitrophenyl-R-D-maltoside as substrate incubated for 30 mins at 1 min interval by ELISA-based Lineweaver-burk plot analysis; assay type: protein assay; details: Homo sapiens
[2] = system: COc1ccc(C(=O)Cn2nnc3cc(C)c(C)cc32)cc1; assay: as §1; assay type: protein assay; details: Homo sapiens
[3] = system: Cc1cc(C(=O)n2nnc3ccccc32)cc(C)c1C; assay: as §1; assay type: protein assay; details: Homo sapiens
[4] = system: Cc1cc2nnn(C(=O)c3ccccc3)c2cc1C; assay: as §1; assay type: protein assay; details: Homo sapiens
[5] = system: Cc1ccc(C(=O)n2nnc3cc(Cl)c(Cl)cc32)cc1C; assay: as §1; assay type: protein assay; details: Homo sapiens
[6] = system: O=C(Cn1nnc2ccccc21)c1cccc([N+](=O)[O-])c1; assay: as §1; assay type: protein assay; details: Homo sapiens
[7] = system: O=C(Cn1nnc2ccccc21)c1ccccc1O; assay: as §1; assay type: protein assay; details: Homo sapiens
[8] = system: O=C(c1ccc(Br)cc1)n1nnc2ccccc21; assay: as §1; assay type: protein assay; details: Homo sapiens
[9] = system: O=C(c1cccc(Cl)c1)n1nnc2cc(Cl)c(Cl)cc21; assay: as §1; assay type: protein assay; details: Homo sapiens
[10] = system: CCCCOc1ccc(C(=O)n2nnc3ccccc32)cc1; assay: (§2) Non-competitive inhibition of alpha-glucosidase (unknown origin) assessed as substrate Km using p-nitrophenyl-R-D-maltoside as substrate incubated for 30 mins at 1 min interval by ELISA-based Lineweaver-burk plot analysis; assay type: protein assay; details: Homo sapiens
[11] = system: COc1ccc(C(=O)Cn2nnc3cc(C)c(C)cc32)cc1; assay: as §2; assay type: protein assay; details: Homo sapiens
[12] = system: Cc1cc(C(=O)n2nnc3ccccc32)cc(C)c1C; assay: as §2; assay type: protein assay; details: Homo sapiens
[13] = system: Cc1cc2nnn(C(=O)c3ccccc3)c2cc1C; assay: as §2; assay type: protein assay; details: Homo sapiens
[14] = system: Cc1ccc(C(=O)n2nnc3cc(Cl)c(Cl)cc32)cc1C; assay: as §2; assay type: protein assay; details: Homo sapiens
[15] = system: O=C(Cn1nnc2ccccc21)c1cccc([N+](=O)[O-])c1; assay: as §2; assay type: protein assay; details: Homo sapiens
[16] = system: O=C(Cn1nnc2ccccc21)c1ccccc1O; assay: as §2; assay type: protein assay; details: Homo sapiens
[17] = system: O=C(c1ccc(Br)cc1)n1nnc2ccccc21; assay: as §2; assay type: protein assay; details: Homo sapiens
[18] = system: O=C(c1cccc(Cl)c1)n1nnc2cc(Cl)c(Cl)cc21; assay: as §2; assay type: protein assay; details: Homo sapiens
[19] = system: COc1ccc(C(=O)Cn2nnc3cc(C)c(C)cc32)cc1; assay: (§3) Competitive inhibition of alpha-amylase (unknown origin) assessed as substrate Vmax using p-nitrophenyl-R-D-maltoside as substrate incubated for 30 mins by ELISA-based Lineweaver-burk plot analysis; details: Homo sapiens
Summary of the method: (§4)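 Kinetics: inhibitor at 0.0625, 0.125, 0.3 and 0.4 mM crossed with p-nitrophenyl-R-D-maltoside at 0.1, 0.2, 0.4, 0.8 and 1.0 mM. Enzyme dissolved in deionized water, 0.2 mg/mL per well. PIPES buffer, pH 7.0, 30 min at 25 °C. Absorbance read on a plate reader. Vmax, Km, AICc and R² obtained by enzyme-kinetic graph fitting.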

[20] = system: COc1ccc(C(=O)n2nnc3ccccc32)cc1; assay: as §3; details: Homo sapiens; summary of the method: as §4
[21] = system: Cc1cc2nnn(CC(=O)c3ccc(Cl)c(Cl)c3)c2cc1C; assay: as §3; details: Homo sapiens; summary of the method: as §4
[22] = system: Cc1cc2nnn(CC(=O)c3ccc(Cl)cc3)c2cc1C; assay: as §3; details: Homo sapiens; summary of the method: as §4
[23] = system: O=C(Cn1nnc2ccccc21)c1ccc(Cl)cc1; assay: as §3; details: Homo sapiens; summary of the method: as §4
[24] = system: O=C(Cn1nnc2ccccc21)c1cccc(Br)c1; assay: as §3; details: Homo sapiens; summary of the method: as §4
[25] = system: O=C(c1ccc(F)cc1)n1nnc2ccccc21; assay: as §3; details: Homo sapiens; summary of the method: as §4
[26] = system: O=C(c1ccc([N+](=O)[O-])cc1)n1nnc2ccccc21; assay: as §3; details: Homo sapiens; summary of the method: as §4
[27] = system: O=C(c1cccc(Cl)c1)n1nnc2cc(Cl)c(Cl)cc21; assay: as §3; details: Homo sapiens; summary of the method: as §4
[28] = system: COc1ccc(C(=O)Cn2nnc3cc(C)c(C)cc32)cc1; assay: (§5) Competitive inhibition of alpha-amylase (unknown origin) assessed as substrate Km using p-nitrophenyl-R-D-maltoside as substrate incubated for 30 mins by ELISA-based Lineweaver-burk plot analysis; details: Homo sapiens; summary of the method: as §4
[29] = system: COc1ccc(C(=O)n2nnc3ccccc32)cc1; assay: as §5; details: Homo sapiens; summary of the method: as §4
[30] = system: Cc1cc2nnn(CC(=O)c3ccc(Cl)c(Cl)c3)c2cc1C; assay: as §5; details: Homo sapiens; summary of the method: as §4
[31] = system: Cc1cc2nnn(CC(=O)c3ccc(Cl)cc3)c2cc1C; assay: as §5; details: Homo sapiens; summary of the method: as §4
[32] = system: O=C(Cn1nnc2ccccc21)c1ccc(Cl)cc1; assay: as §5; details: Homo sapiens; summary of the method: as §4
[33] = system: O=C(Cn1nnc2ccccc21)c1cccc(Br)c1; assay: as §5; details: Homo sapiens; summary of the method: as §4
[34] = system: O=C(c1ccc(F)cc1)n1nnc2ccccc21; assay: as §5; details: Homo sapiens; summary of the method: as §4
[35] = system: O=C(c1ccc([N+](=O)[O-])cc1)n1nnc2ccccc21; assay: as §5; details: Homo sapiens; summary of the method: as §4
[36] = system: O=C(c1cccc(Cl)c1)n1nnc2cc(Cl)c(Cl)cc21; assay: as §5; details: Homo sapiens; summary of the method: as §4

Compound | IC50 (Alpha amylase) | IC50 (Alpha glucosidase) | other results
Nc1cc(C(=O)n2nnc3ccccc32)ccc1Cl | 4.28 µM | 4.32 µM | 
O=C(c1ccc(F)c(F)c1Cl)n1nnc2ccccc21 | 5.72 µM | 5.63 µM | 
Cc1ccc(C(=O)n2nnc3cc(Cl)c(Cl)cc32)cc1C | 3.66 µM | 3.82 µM | 
Cc1cc2nnn(CC(=O)c3ccc(Cl)c(Cl)c3)c2cc1C | 2 µM | 2.04 µM | 
O=C(Cn1nnc2ccccc21)c1ccc(-c2ccccc2)cc1 | 4.92 µM | 4.98 µM | 
Cc1cc2nnn(CC(=O)c3ccccc3O)c2cc1C | 3.21 µM | 3.3 µM | 
O=C(c1c(F)cccc1F)n1nnc2ccccc21 | 5 µM | 5.23 µM | 
Cc1cc2nnn(C(=O)c3ccccc3)c2cc1C | 3.32 µM | 3.4 µM | 
COc1ccccc1C(=O)n1nnc2ccccc21 | 4.77 µM | 4.79 µM | 
CCCCOc1ccc(C(=O)n2nnc3ccccc32)cc1 | 5.4 µM | 5.6 µM | 
O=C(Cn1nnc2ccccc21)c1ccccc1 | 4.89 µM | 4.91 µM | 
Cc1cc2nnn(CC(=O)c3ccc(Cl)cc3)c2cc1C | 2.12 µM | 2.21 µM | 
Alpha glucosidase (Homo sapiens) (from UniProt O43451+P10253+P14410+Q2M2H8) |  |  | Vmax [1]: 621 µM/min; Vmax [2]: 620 µM/min; Vmax [3]: 612 µM/min; Vmax [4]: 602 µM/min; Vmax [5]: 620 µM/min; Vmax [6]: 618 µM/min; Vmax [7]: 601 µM/min; Vmax [8]: 612 µM/min; Vmax [9]: 620 µM/min; Km [10]: 240 µM; Km [11]: 210 µM; Km [12]: 200 µM; Km [13]: 200 µM; Km [14]: 240 µM; Km [15]: 260 µM; Km [16]: 250 µM; Km [17]: 200 µM; Km [18]: 250 µM
O=C(Cn1nnc2ccccc21)c1ccc(Br)cc1 | 2.76 to 4.35 µM | 2.79 to 4.41 µM | 
COc1ccc(C(=O)Cn2nnc3cc(C)c(C)cc32)cc1 | 2.51 µM | 2.6 µM | 
O=C(Cn1nnc2ccccc21)c1ccc(Cl)c(Cl)c1 | 3.89 µM | 3.9 µM | 
O=C(Cn1nnc2ccccc21)c1cccc(Cl)c1Cl | 3.51 µM | 3.47 µM | 
Cc1ccc(C(=O)n2nnc3ccccc32)cc1C | 4.73 µM | 4.8 µM | 

Compound | IC50 (Alpha amylase) | IC50 (Alpha glucosidase) | other results
Cc1cc(C(=O)n2nnc3ccccc32)cc(C)c1C | 4.12 µM | 4.23 µM | 
O=C(c1ccccc1)n1nnc2cc(Cl)c(Cl)cc21 | 3.66 µM | 3.7 µM | 
COc1ccc(C(=O)n2nnc3ccccc32)cc1 | 2.98 µM | 2.99 µM | 
O=C(Cn1nnc2ccccc21)c1cccc([N+](=O)[O-])c1 | 4.02 µM | 4 µM | 
O=C(c1ccccc1)n1nnc2ccccc21 | 5.38 µM | 5.29 µM | 
O=C(Cn1nnc2ccccc21)c1ccccc1O | 4.9 µM | 4.87 µM | 
O=C(c1ccc(Br)cc1)n1nnc2ccccc21 | 3.13 µM | 3.2 µM | 
O=C(Cn1nnc2ccccc21)c1ccc(Cl)cc1 | 2.41 µM | 2.5 µM | 
Cc1cc2nnn(CC(=O)c3ccccc3)c2cc1C | 3.53 µM | 3.41 µM | 
COc1ccc(C(=O)Cn2nnc3ccccc32)cc1 | 4.42 µM | 4.5 µM | 
Alpha amylase (Homo sapiens) (from UniProt P0DUB6) |  |  | Vmax [19]: 505 µM/min; Vmax [20]: 554 µM/min; Vmax [21]: 593 µM/min; Vmax [22]: 514 µM/min; Vmax [23]: 527 µM/min; Vmax [24]: 512 µM/min; Vmax [25]: 522 µM/min; Vmax [26]: 512 µM/min; Vmax [27]: 514 µM/min; Km [28]: 200 µM; Km [29]: 210 µM; Km [30]: 240 µM; Km [31]: 180 µM; Km [32]: 200 µM; Km [33]: 210 µM; Km [34]: 190 µM; Km [35]: 200 µM; Km [36]: 200 µM
O=C(c1ccc([N+](=O)[O-])cc1)n1nnc2ccccc21 | 2.92 µM | 2.97 µM | 
Cc1ccc(C(=O)Cn2nnc3ccccc32)cc1 | 4.56 µM | 4.78 µM | 
Cc1cc(C(=O)n2nnc3ccccc32)ccc1[N+](=O)[O-] | 4.08 µM | 4.1 µM | 
O=C(c1ccc(F)cc1)n1nnc2ccccc21 | 2.8 µM | 2.82 µM | 
O=C(Cn1nnc2ccccc21)c1cccc(Br)c1 | 4.35 µM | 4.41 µM | 
O=C(c1cccc(Cl)c1)n1nnc2cc(Cl)c(Cl)cc21 | 2.99 µM | 3 µM | 
Cc1cccc(C(=O)n2nnc3ccccc32)c1 | 4.3 µM | 4.42 µM | 
